# ChEMBL document CHEMBL1123165, “A quantitative structure-activity relationship and molecular graphics analysis of hydrophobic effects in the interactions of inhibitors with alcohol dehydrogenase” (J Med Chem, 1986)
# Legend:
# [1] = Partition coefficient (logP); type: physicochemical; details: octanol/water
# Alcohol dehydrogenase = Alcohol dehydrogenase (Equus caballus, UniProt P00327+P00328); assay: Inhibitory activity against horse liver alcohol dehydrogenase (ADH)
# How it was run: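 Horse liver ADH crystalline suspension, pelleted (12000g, 3 min) to remove ethanol, redissolved in 0.1 M potassium phosphate pH 7.0, diluted 1:10; 0.004 unit per assay. Reaction started with 5 or 10 mM ethanol, NADH read at 340 nm.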
SMILES,logP [1],Log 1/Ki (Alcohol dehydrogenase)
CCCCCOc1ccc(CC(N)=O)cc1,2.58,5.92
c1cn[nH]c1 [PYRAZOLE],0.26,5.73
O=CNCc1ccc(OCc2ccccc2)cc1,,7.82
C/C=C/C(N)=O,-0.51,2.89
CC(C)Oc1ccc(CC(N)=O)cc1,1.3,4.1
O=CNCc1ccc(O)cc1,,5.75
Cc1cn[nH]c1 [FOMEPIZOLE],0.96,6.85
CCCCOc1ccc(CC(N)=O)cc1,2.04,5.15
NC(=O)C(F)F,-0.76,1.12
CCCCCCc1cn[nH]c1,3.46,8.88
COc1ccc(CC(N)=O)cc1,0.43,4.15
CCCOc1ccc(CC(N)=O)cc1,1.5,4.6
C/C=C(\C)C(N)=O,-0.21,3.15
NC(=O)Cc1ccc(Cl)cc1,1.16,4.7
CC(C)(C)C(N)=O [PIVALAMIDE],0.15,2.46
NC(=O)Cc1ccc(OCC2CCCCC2)cc1,3.42,6
CCOc1ccc(CC(N)=O)cc1,0.83,4.1
NC(=O)Cc1ccc(F)cc1,0.59,4.19
NC(=O)Cc1ccc(I)cc1,1.57,5.1
CCCCCOc1ccc(CNC=O)cc1,,7.52

SMILES,logP [1],Log 1/Ki (Alcohol dehydrogenase)
CCCCCc1cn[nH]c1,2.96,8.6
NC(=O)C(Br)Br,0.18,2.49
NC(=O)C(Cl)Cl,-0.03,2.19
CCCCOc1ccc(CNC=O)cc1,,7.4
CCCCCCc1ccc(CNC=O)cc1,,7.58
CC(C)CCOc1ccc(CC(N)=O)cc1,2.38,5.22
NC(=O)Cc1ccc(OCc2ccc(Br)cc2)cc1,2.97,5.7
NC(=O)CI [IODOACETAMIDE],0.15,2.72
NC(=O)CBr,,2.24
NC(=O)CCl,-0.59,2.12
NC(=O)Cc1ccc(Br)cc1,1.31,4.7
C=C(C)C(N)=O,-0.71,3.02
CC(C)C(N)=O [ISOBUTYRAMIDE],-0.39,3.77
CCCc1cn[nH]c1,1.96,7.65
NC(=O)CF [MONOFLUOROACETAMIDE],-1.03,1.41
CCC(CC)C(N)=O,0.53,3.41
NC(=O)Cc1ccc(OCc2ccccc2)cc1,2.11,5.7
NC(=O)C(F)(F)F [TRIFLUOROACETAMIDE],-0.11,1.33
C=CC(N)=O [ACRYLAMIDE],-1.01,2.11
NC(=O)C(Cl)(Cl)Cl,0.79,2.07
